Values after ≈ are worked out from the molar mass of the structure shown.
Legend:
Pseudomonas aeruginosa [1] = test: (§1) Compound was tested for inhibition of the gram-negative organism Pseudomonas aeruginosa UI-18; format: functional
How it was run: (§2)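 MICs read in standard microdilution (microtitration) format against a panel of 10 bacterial organisms; values in µg/mL.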

Mus musculus [2] = test: Compound was evaluated for protective dose against the […] UC-76 lethal infection following po administration in mouse; format: functional; details: read-out: PD50
How it was run: (§3)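 Acute lethal systemic infection in female Charles River CD-1 mice (18–22 g), challenged intraperitoneally with an estimated 100 median lethal dose in 5% hog gastric mucin. Single doses in a twofold rising series were given with the challenge, sc as aqueous solution or po by gavage in 5% gum acacia. PD50 (mg/kg) was estimated by log probit from survival of eight mice per dose.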

Staphylococcus aureus [3] = test: (§4) Compound was tested for inhibition of the […] organism […] UC-76.; format: functional; how it was run: as §2
Klebsiella pneumoniae [4] = test: (§5) Compound was tested for inhibition of the gram-negative organism Klebsiella pneumoniae MGH-2; format: functional; how it was run: as §2
Mus musculus [5] = test: Compound was evaluated for protective dose against the […] UC-76 lethal infection following sc administration in mouse; format: functional; details: read-out: PD50; how it was run: as §3
Escherichia coli [6] = test: (§6) Compound was tested for inhibition of the gram-negative organism Escherichia coli H560; format: functional; how it was run: as §2
Mus musculus [7] = test: Compound was evaluated for protective dose against the Streptococcus pneumoniae SV-1 lethal infection following po administration; format: functional; details: read-out: PD50
How it was run: (§7)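 Female Charles River CD-1 mice (18–22 g) were challenged intraperitoneally with an estimated 100 median lethal dose in tryptic soy broth. Single doses, in a twofold rising series, were given at the same time as challenge: subcutaneously as aqueous solution, or orally by gavage in 5% gum acacia. Survival in groups of eight mice per dose gave PD50 (mg/kg) by log probit.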

Mus musculus [8] = test: Compound was evaluated for protective dose against the Escherichia coli vogel lethal infection following peroral administration in mouse; format: functional; details: po, read-out: PD50; how it was run: as §3
[9] = biological target: DNA gyrase (Escherichia coli) (UniProt P0AES6+P0AES4); test: Inhibition of DNA gyrase of Escherichia coli H560 cells
How it was run: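 DNA gyrase purified from Escherichia coli H560 cells. Cleavage assay: drug-gyrase-DNA complex denatured, converting closed circular DNA to linear DNA. Linear DNA resolved by gel electrophoresis and stained with ethidium bromide. Value is the minimum drug concentration (µg/mL) giving linear DNA at an intensity relative to oxolinic acid at 10 µg/mL. Aqueous drug stocks made up in 0.1 N NaOH or KOH.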

Enterobacter cloacae = test: Compound was tested for inhibition of the gram-negative organism […] HA 2646; format: functional
Providencia rettgeri [10] = test: (§8) Compound was tested for inhibition of the gram-negative organism Providencia rettgeri H1771; format: functional; how it was run: as §2
Staphylococcus aureus [11] = test: (§9) Compound was tested for inhibition of the […] organism […] H228.; format: functional; how it was run: as §2
Streptococcus pyogenes [12] = test: (§10) Compound was tested for inhibition of the […] organism Streptococcus pyogenes C203.; format: functional; how it was run: as §2
Mus musculus [13] = test: Compound was evaluated for protective dose against Streptococcus pneumoniae SV-1 lethal infection following sc administration; format: functional; details: read-out: PD50; how it was run: as §7
Mus musculus [14] = test: Compound was evaluated for protective dose against the Escherichia coli vogel lethal infection following sc administration in mouse; format: functional; details: read-out: PD50; how it was run: as §3
Enterococcus faecalis [15] = test: (§11) Compound was tested for inhibition of the […] organism Streptococcus faecalis MGH-2; format: functional; how it was run: as §2
Escherichia coli [16] = test: (§12) Compound was tested for inhibition of the gram-negative organism Escherichia coli vogel; format: functional; how it was run: as §2
Streptococcus pneumoniae [17] = test: (§13) Compound was tested for inhibition of the […] organism Streptococcus pneumoniae SV-1; format: functional; how it was run: as §2
Streptococcus pneumoniae [18] = test: as §13; format: functional; remark: listed apart in the source
Enterococcus faecalis [19] = test: as §11; format: functional; remark: listed apart in the source
Escherichia coli [20] = test: as §12; format: functional; remark: listed apart in the source
Escherichia coli [21] = test: Compound was tested for inhibition of target enzyme DNA gyrase obtained from Escherichia coli H560 cells; format: functional
How it was run: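 Gyrase isolated from E. coli H560 cells. Drug-gyrase-DNA complex denatured, and closed circular DNA converted to linear DNA. Linear DNA resolved by gel electrophoresis and stained with ethidium bromide. Value is the minimum drug concentration (µg/mL) giving linear DNA at an intensity relative to oxolinic acid at 10 µg/mL. Aqueous drug stocks made in 0.1 N NaOH or KOH.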

Staphylococcus aureus [22] = test: as §9; format: functional; remark: listed apart in the source
Staphylococcus aureus [23] = test: as §4; format: functional; remark: listed apart in the source
Pseudomonas aeruginosa [24] = test: as §1; format: functional; remark: listed apart in the source
Streptococcus pyogenes [25] = test: as §10; format: functional; remark: listed apart in the source
Providencia rettgeri [26] = test: as §8; format: functional; remark: listed apart in the source
Klebsiella pneumoniae [27] = test: as §5; format: functional; remark: listed apart in the source
Escherichia coli [28] = test: as §6; format: functional; remark: listed apart in the source

SMILES	MIC (Pseudomonas aeruginosa [1]) [µg/mL]	ED50 (Mus musculus [2]) [mg/kg]	MIC (Staphylococcus aureus [3]) [µg/mL]	MIC (Klebsiella pneumoniae [4]) [µg/mL]	ED50 (Mus musculus [5]) [mg/kg]	MIC (Escherichia coli [6]) [µg/mL]	ED50 (Mus musculus [7]) [mg/kg]	ED50 (Mus musculus [8]) [mg/kg]	Min concentration [9] [µg/mL]	MIC (Enterobacter cloacae) [µg/mL]	MIC (Providencia rettgeri [10]) [µg/mL]	MIC (Staphylococcus aureus [11]) [µg/mL]	MIC (Streptococcus pyogenes [12]) [µg/mL]	ED50 (Mus musculus [13]) [mg/kg]	ED50 (Mus musculus [14]) [mg/kg]	MIC (Enterococcus faecalis [15]) [µg/mL]	MIC (Escherichia coli [16]) [µg/mL]	also measured
CCn1cc(C(=O)O)c(=O)c2cc(F)c(N3CCNCC3)nc21 [ENOXACIN]	1.6 (≈ 4.99 µM)	12	0.4 (≈ 1.25 µM)	0.2 (≈ 0.624 µM)	10	0.1 (≈ 0.312 µM)	> 200	3	5	0.2 (≈ 0.624 µM)	0.1 (≈ 0.312 µM)	1.6 (≈ 4.99 µM)	12.5 (≈ 39 µM)	> 100	2	3.1 (≈ 9.68 µM)	0.2 (≈ 0.624 µM)	
CCNCC1CCN(c2c(F)cc3c(=O)c(C(=O)O)cn(CC)c3c2F)C1 (stereo not given) [MERAFLOXACIN]	1.6 (≈ 4.22 µM)	2.8	0.05 (≈ 0.132 µM)	0.2 (≈ 0.527 µM)	1.6	0.1 (≈ 0.264 µM)	20	12	2.5	0.2 (≈ 0.527 µM)	0.4 (≈ 1.05 µM)	0.1 (≈ 0.264 µM)	0.1 (≈ 0.264 µM)	4.4	1.7	0.1 (≈ 0.264 µM)	0.1 (≈ 0.264 µM)	MIC (Streptococcus pneumoniae [17]): 0.1 µg/mL (≈ 0.264 µM)
CCn1cc(C(=O)O)c(=O)c2ccc(C)nc21 [NALIDIXIC ACID]	> 100	> 100	25 (≈ 108 µM)	6.3 (≈ 27.1 µM)	> 100	6.3 (≈ 27.1 µM)	> 100	45	50	6.3 (≈ 27.1 µM)	6.3 (≈ 27.1 µM)	100 (≈ 431 µM)	> 100	> 100	26	> 100	3.1 (≈ 13.3 µM)	
CCn1cc(C(=O)O)c(=O)c2cc(F)c(N3CCNCC3)cc21 [NORFLOXACIN]		23			15		150	4		0.1 (≈ 0.313 µM)				> 100	1			MIC (Streptococcus pneumoniae [18]): 1.6 µg/mL (≈ 5.01 µM); MIC (Enterococcus faecalis [19]): 1.6 µg/mL (≈ 5.01 µM); MIC (Escherichia coli [20]): 0.025 µg/mL (≈ 0.0783 µM); MIC (Escherichia coli [21]): 1 µg/mL (≈ 3.13 µM); MIC (Staphylococcus aureus [22]): 0.8 µg/mL (≈ 2.51 µM); MIC (Staphylococcus aureus [23]): 0.05 µg/mL (≈ 0.157 µM); MIC (Pseudomonas aeruginosa [24]): 0.2 µg/mL (≈ 0.626 µM); MIC (Streptococcus pyogenes [25]): 0.8 µg/mL (≈ 2.51 µM); MIC (Providencia rettgeri [26]): 0.025 µg/mL (≈ 0.0783 µM); MIC (Klebsiella pneumoniae [27]): 0.05 µg/mL (≈ 0.157 µM); MIC (Escherichia coli [28]): 0.1 µg/mL (≈ 0.313 µM)
CC1COc2c(N3CCN(C)CC3)c(F)cc3c(=O)c(C(=O)O)cn1c23 (stereo not given) [OFLOXACIN]	0.4 (≈ 1.11 µM)	11	0.1 (≈ 0.277 µM)	0.1 (≈ 0.277 µM)	5		68	2	5	0.1 (≈ 0.277 µM)	0.2 (≈ 0.553 µM)		0.8 (≈ 2.21 µM)	38	0.8	0.8 (≈ 2.21 µM)	0.1 (≈ 0.277 µM)	
CCn1cc(C(=O)O)c(=O)c2cc3c(cc21)OCO3 [OXOLINIC ACID]	6.3 (≈ 24.1 µM)	> 100	0.8 (≈ 3.06 µM)	0.2 (≈ 0.766 µM)	63	0.2 (≈ 0.766 µM)		17	10	0.4 (≈ 1.53 µM)	0.1 (≈ 0.383 µM)	1.6 (≈ 6.12 µM)	> 100		9	12.5 (≈ 47.9 µM)	0.2 (≈ 0.766 µM)	
CCn1cc(C(=O)O)c(=O)c2cc(F)c(N3CCN(C)CC3)cc21 [PEFLOXACIN]	0.4 (≈ 1.2 µM)	9.5	0.1 (≈ 0.3 µM)	0.05 (≈ 0.15 µM)	3.7	0.1 (≈ 0.3 µM)	200	2.8			0.05 (≈ 0.15 µM)	0.2 (≈ 0.6 µM)	0.8 (≈ 2.4 µM)	96	1.6	0.8 (≈ 2.4 µM)	0.025 (≈ 0.075 µM)	

Source: ChEMBL document CHEMBL1123422, “1-Ethyl-7-[3-[(ethylamino)methyl]-1-pyrrolidinyl]-6,8-difluoro-1,4- dihydro-4-oxo-3-quinoline-carboxylic acid. New quinolone antibacterial with potent gram-positive activity” (1986)
